# Experimental data of several laboratories.
# Each line is one published result; the experiments were not run side by side.
# DYRK1A: Dual specificity tyrosine-phosphorylation-regulated kinase 1A (DYRK1A, Homo sapiens, UniProt Q13627)
# PDGFRB: Platelet-derived growth factor receptor beta (PDGFRB, Homo sapiens, UniProt P09619)
# ADRA1D: Alpha-1D adrenergic receptor (ADRA1D, Homo sapiens, UniProt P25100)
SMILES,target,test,conditions,quantity,value
Cc1cc(O)c(-c2ccc([C@@H](C)CN(C)C)cc2)c2c1[nH]c(=O)c1sccc12,"Ephrin type-B receptor 3 (EPHB3, Homo sapiens, UniProt P54753)","cell-free assay, inhibitor",0.1 µM,inhibition,-4.48%
Cc1nc(Sc2nc(C)nc3sc4c(c23)CCC4)c2c3c(sc2n1)CCC3,DYRK1A,"enzyme activity, inhibitor, ADP detection",10 µM,inhibition,47.4%
N#Cc1ccc(NC(=O)Nc2ccccc2)cc1,PDGFRB,"cell-free assay, competition with immobilised ligand",25 µM,remaining binding,33%
NC/C(=C\F)COc1cccc(Cn2c(=S)[nH]c(=O)c3[nH]cnc32)c1,ADRA1D,"ligand displacement, radioligand",10 µM,inhibition,< 50%
C1=C/COCc2cc(ccc2OCCN2CCCC2)Nc2nccc(n2)-c2cccc(c2)COC/1,PDGFRB,binding,0.1 µM,remaining binding,32%
COc1ccc2oc(-c3ccc4nc(N)oc4c3)c/c(=N\c3ccccc3NC(=O)CCN)c2c1,"Dual specificity tyrosine-phosphorylation-regulated kinase 1B (DYRK1B, Homo sapiens, UniProt Q9Y463)","binding, competition with immobilised ligand",1 µM,remaining binding,102%
Nc1ncnc2c1ncn2[C@@H]1O[C@H](COP(=O)(O)OP(=O)(O)OP(=O)(O)O)[C@@H](O)[C@H]1O,"Inositol-tetrakisphosphate 1-kinase (Homo sapiens, UniProt Q13572)","enzyme activity, substrate, ADP detection",,Km,2.7 µM
Brc1cc(Br)c2ccncc2c1Br,DYRK1A,"enzyme activity, inhibitor, ADP detection",10 µM,inhibition,41.5%
Cc1cc(F)cc2c(CCC(=O)N[C@@H]3C(=O)NC[C@H]3O)c(-c3ccc(F)cc3)[nH]c12,"Muscarinic acetylcholine receptor M3 (CHRM3, Homo sapiens, UniProt P20309)",cell-free assay,10 µM,inhibition,0%
O=C1C2C3CC(C(Br)C3Br)C2C(=O)N1CC1CCCO1 (stereo not shown),DYRK1A,"enzyme activity, inhibitor, ADP detection",10 µM,inhibition,41.5%
CN(C)CCOC(=O)COc1ccc(Cl)cc1,ADRA1D,"ligand displacement, radioligand","1 µM, cell membranes",inhibition,0%
C#Cc1cc(-c2cc(Nc3nc(N[C@@H](C)c4ccc(F)cn4)ncc3Cl)n[nH]2)ccc1C=O,"Homeodomain-interacting protein kinase 2 (HIPK2, Homo sapiens, UniProt Q9H2X6)","enzyme activity, inhibitor",0.2 µM,inhibition,40.4%
CCCCC(=O)Nc1ccc(-c2ccc3ncn(CCC)c(=O)c3c2)cn1,"Serine/threonine-protein kinase 25 (STK25, Homo sapiens, UniProt O00506)","binding, competition with immobilised ligand",0.5 µM,remaining binding,85%
